Assay results of several laboratories.
Target: Carbonic anhydrase 1 (CA1, Homo sapiens, UniProt P00915)
Read-out: enzyme activity
Mode: inhibitor

Structure (SMILES) | assay | quantity | result
Cc1ccc([C@H]2[C@H](C(=O)c3cccs3)[C@@H](c3cccs3)[C@@H]3c4ccccc4/C(=N/NC(N)=S)[C@@H]32)cc1 (racemic) | absorbance | IC50 | 1670 nM
Cc1c(Cl)c(=O)oc2cc(OCCCC[Se]C#N)ccc12 | stopped-flow | Ki | > 100 µM
O=C(Nc1cccc(Cl)c1)Nc1ccc2c(c1)C=CCP(=O)(O)O2 | stopped-flow | Ki | > 10 µM
CC(C)c1cc2c(c(O)c1O)[C@@]13CCCC(C)(C)[C@@H]1C[C@@H]2OC3=O | – | IC50 | 2.4 nM
NC(=S)N/N=C1/c2ccccc2[C@@H]2[C@H]1[C@@H](c1ccc(C(F)(F)F)cc1)[C@H](C(=O)c1ccc(C(F)(F)F)cc1)[C@H]2c1ccc(C(F)(F)F)cc1 (racemic) | absorbance | IC50 | 570 nM
N#C[Se]Cc1cc(=O)oc2cc(O)ccc12 | stopped-flow | Ki | > 100 µM
Cc1ccc(C(=O)Nc2ccc3c(c2)C=CCP(=O)(O)O3)cc1 | stopped-flow | Ki | > 10 µM
NC(=S)N/N=C1/c2ccccc2[C@@H]2[C@H]1[C@@H](c1ccoc1)[C@H](C(=O)c1ccco1)[C@H]2c1ccoc1 | absorbance | IC50 | 434 nM
CC(C)c1cc2c(c(O)c1O)[C@@]1(C(=O)O)CCCC(C)(C)[C@@H]1CC2 | – | Ki | 0.00598 µM
CCOP1(=O)CC=Cc2cc(N)ccc2O1 (stereo not drawn) | stopped-flow | Ki | > 10 µM
CC(C)c1cc2c(c(O)c1O)[C@@]13CCCC(C)(C)[C@@H]1[C@@H](O)[C@@H]2OC3=O | – | Ki | 0.00128 µM
O=C(Nc1ccc(Cl)cc1)Nc1ccc2c(c1)C=CCP(=O)(O)O2 | stopped-flow | Ki | > 10 µM
NC(=S)N/N=C1/c2ccccc2[C@@H]2[C@H]1[C@@H](c1cccs1)[C@H](C(=O)c1cccs1)[C@H]2c1cccs1 (racemic) | absorbance | IC50 | 774 nM
COc1ccc(NC(=O)Nc2ccc3c(c2)C=CCP(=O)(O)O3)cc1 | stopped-flow | Ki | > 10 µM
CC(C)c1cc2c(c(O)c1O)[C@@]13CCCC(C)(C)[C@@H]1[C@H](OC3=O)[C@H]2O | – | IC50 | 0.21 nM
